# Published values of several laboratories.
# Observed: cell growth or viability
Compound,cell line,method,time,pH,IC50
Cn1cc(-c2ccc3c(c2)ncn3-c2ccc(CC(=O)Nc3cc(C(C)(C)C)on3)cc2)cn1,NIH3T3,,,,34.4 nM
Cc1ccc(-c2ccc(O)cc2)c(C(=C2C=CC(=O)C=C2)c2ccc(O)cc2)c1C#Cc1ccc(O)cc1,HUVEC,MTT,48 h,,> 50000 nM
Nc1ccn([C@@H]2O[C@H](CO)[C@@H](O)C2(F)F)c(=O)n1,HFF-1,MTT,,,14400 nM
COc1cc(/C=C/C(=O)CC(=O)/C=C/c2ccc(O)c(OC)c2)ccc1O,HUVEC,MTT,48 h,,10.3 µg/mL
Nc1nc2sc(CCCCCCCCc3ccc(C(=O)N[C@@H](CCC(=O)O)C(=O)O)cc3)cc2c(=O)[nH]1,R2/PCFT4,,96 h,pH 7.2,> 1000 nM
CCCON(Cc1ccc(C(=O)NO)cc1)C(=O)Nc1ccccc1,HAL-01,ATP luminescence,72 h,,6650 nM
COc1cc(Nc2nccc(-c3cnn4nc(OC)ccc34)n2)cc(C(F)(F)F)c1,NCI-H1048,ATP luminescence,,,380 nM
CO[C@H]1/C=C\C=C(/C)C(=O)NC2=CC(=O)C(NCCN(C)C)=C(C[C@@H](C)C[C@H](OC)[C@H](O)[C@@H](C)/C=C(\C)[C@@H]1OC(N)=O)C2=O,HUVEC,MTT,,,880 nM
O=c1[nH]cc(F)c(=O)[nH]1,HUVEC,MTT,48 h,,> 50000 nM
COc1cc(-c2ncn(/C=C\C(=O)OC(C)C)n2)cc(C(F)(F)F)c1,MEG-01,,72 h,,83 nM
Nc1nc2sc(CCCc3ccc(C(=O)N[C@@H](CCC(=O)O)C(=O)O)cc3)cc2c(=O)[nH]1,R2/PCFT4,,96 h,pH 7.2,> 1000 nM
C=CCNC1=C2C[C@@H](C)C[C@H](OC)[C@H](O)[C@@H](C)/C=C(\C)[C@H](OC(N)=O)[C@@H](OC)/C=C\C=C(/C)C(=O)NC(=CC1=O)C2=O,HUVEC,MTT,,,1200 nM
Nc1nc2sc(CCCCCCc3ccc(C(=O)N[C@@H](CCC(=O)O)C(=O)O)cc3)cc2c(=O)[nH]1,R2/PCFT4,,96 h,pH 7.2,> 1000 nM
CC(C)C[C@H](NC(=O)[C@H](Cc1ccccc1)NC(=O)c1cnccn1)B(O)O,NCI-H2286,ATP luminescence,,,6.6 nM
